Test results reported in ChEMBL document CHEMBL4354813, “Design, Synthesis, and Pharmacological Evaluation of Potent Positive Allosteric Modulators of the Glucagon-like Peptide-1 Receptor (GLP-1R)” (J Med Chem, 2020).
Activity calls are given as the source filed them. The calls are words filed in the database; no cut-off is given here.

Tests used:
Mus musculus [1] = assay: Suppression of blood glucose concentration in 4.5 mg/kg, ip GLP1(9-36)NH2-treated GLP-1R (-/-) C57Bl/6J mouse model at 30 mg/kg, po dosed 1 hrs before test and treated with 60 mg/kg, po OATP/MRP2 inhibitor rifampicin 2.5 hrs prior to oral glucose-tolerance test; format: functional, organism-based
How it was run: (§1)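 GLP-1R-/- male mice aged 10 weeks, n=6, fasted overnight. Rifampicin 60 mg/kg p.o. 2.5 h before the oGTT, compound p.o. 1 h before, with or without GLP1(9-36)NH2 i.p. 15 min before. Glucose 2 g/kg orally. Tail-vein blood glucose by glucometer at 0, 15, 30, 60 and 90 min.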

[2] = Cmax in Wistar rat at 10 mg/kg, po administered as single dose measured up to 24 hrs ESI-LC/MS-MS analysis; format: ADME, organism-based; design: dose 10 mg/kg, route oral; details: in vivo
How it was run: (§2)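 Single dose of compound: 3 mg/kg i.v. in solution (75% water : 25% of 75% Glycoferol/25% Cremophor) or 10 mg/kg p.o. as wet-milled suspension (0.6% methylcellulose, 0.5% Tween 80 in water); male Wistar rats n=3 per route, female C57Bl6 mice n=24 per route. Plasma sampled 0.25–24 h (p.o.), 0.083–24 h (i.v.); heparinized plasma, acetonitrile precipitation, ESI-LC/MS-MS (LOQ 1 ng/mL rat, 5 ng/mL mouse); noncompartmental analysis, linear trapezoidal.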

Mus musculus [3] = assay: Suppression of blood glucose concentration in ob/ob C57Bl/6J mouse model of T2DM at 30 mg/kg, po in absence of OATP/MRP2 inhibitor rifampicin and/or GLP1(9-36)NH2 by oral glucose-tolerance test; format: functional, organism-based
How it was run: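 Male ob/ob mice aged 10–11 weeks, n=7, randomised on blood glucose and fasted overnight. Rifampicin 60 mg/kg p.o. 2.5 h before the oGTT, compound 30 mg/kg p.o. 1 h before, GLP1(9-36)NH2 i.p. 15 min before, each given as indicated. Glucose 2 g/kg orally. Tail-vein glucose by glucometer at 0, 15, 30, 60 and 90 min.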

[4] = Metabolic lability in human liver microsomes incubated up to 20 mins by LC-MS/MS analysis
[5] = Clearance in Wistar rat at 3 mg/kg, iv administered as single dose measured up to 24 hrs ESI-LC/MS-MS analysis; details: in vivo
[6] = Apparent permeability from apical and basolateral in human Caco2/TC7 cells at apical pH 6.5 with 0.5% BSA and basolateral pH 7.4 with 5% BSA at 20 uM incubated for 2 hrs by LC-MS/MS analysis; details: caco2/tc7, pH 6.5 apical, pH 7.4 basolateral
OATP1B3 = target: T1, OATP1B3 (Homo sapiens, UniProt Q9NPD5); assay: Substrate activity at human OATP1B3 expressed in HEK293 cells assessed as increase in compound uptake at 1 uM incubated up to 15 mins LC-MS/MS analysis relative to control relative to control; format: ADME, cell-based; details: HEK293 cells expressing human OATP1B3, read-out: FC
T1 sequence (Q9NPD5 whole entry): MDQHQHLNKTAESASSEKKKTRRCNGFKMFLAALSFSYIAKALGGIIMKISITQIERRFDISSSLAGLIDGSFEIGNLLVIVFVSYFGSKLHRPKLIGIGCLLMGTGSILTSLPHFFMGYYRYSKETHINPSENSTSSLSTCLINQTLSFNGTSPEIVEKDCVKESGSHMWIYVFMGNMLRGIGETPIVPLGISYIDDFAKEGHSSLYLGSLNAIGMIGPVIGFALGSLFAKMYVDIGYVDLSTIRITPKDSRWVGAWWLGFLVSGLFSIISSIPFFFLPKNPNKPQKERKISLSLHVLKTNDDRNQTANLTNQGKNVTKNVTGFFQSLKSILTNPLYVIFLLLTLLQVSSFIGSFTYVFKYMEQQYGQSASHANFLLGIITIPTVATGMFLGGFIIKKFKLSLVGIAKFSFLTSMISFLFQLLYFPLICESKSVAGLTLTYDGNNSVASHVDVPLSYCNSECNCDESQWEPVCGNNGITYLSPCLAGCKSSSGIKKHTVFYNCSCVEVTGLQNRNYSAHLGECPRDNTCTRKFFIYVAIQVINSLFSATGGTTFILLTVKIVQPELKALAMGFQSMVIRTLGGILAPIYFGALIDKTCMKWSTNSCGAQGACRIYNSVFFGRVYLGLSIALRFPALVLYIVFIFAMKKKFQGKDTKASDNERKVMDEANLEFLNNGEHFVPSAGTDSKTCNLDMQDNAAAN
How it was run: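 HEK-TR cells overexpressing hOATP1B1 or hOATP1B3, run in parallel with control HEK-TR cells, seeded at 1 x 10⁵ cells/well one day before. Time-dependent uptake of 1 μM compound in HBSS at 37 °C, quadruplicates. Uptake stopped with ice-cold buffer, cells washed, lysed and quantified by LC-MS/MS. Uptake ratio calculated against the control cells.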

[7] = Oral bioavailability in C57Bl6 mouse at 10 mg/kg administered as single dose measured up to 24 hrs ESI-LC/MS-MS analysis; format: ADME, organism-based; details: in vivo; how it was run: as §2
[8] = Cmax in C57Bl6 mouse at 10 mg/kg, po administered as single dose measured up to 24 hrs ESI-LC/MS-MS analysis; format: ADME, organism-based; design: dose 10 mg/kg, route oral; details: in vivo; how it was run: as §2
[9] = Oral bioavailability in Wistar rat at 10 mg/kg administered as single dose treated 2 hrs after dosing with 40 mg/kg, po OATP/MRP2 inhibitor rifampicin and measured up to 24 hrs ESI-LC/MS-MS analysis; format: ADME, organism-based; details: in vivo
How it was run: (§3)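 Male Wistar rats (n=3 per route) pretreated orally with rifampicin 40 mg/kg (0.6% methylcellulose, 0.5% Tween 80 in water) 2 h before compound, given 3 mg/kg i.v. in Glycoferol/Cremophor-water solution or 10 mg/kg p.o. wet-milled suspension. Plasma sampled up to 24 h; ESI-LC/MS-MS after acetonitrile precipitation (LOQ 1 ng/mL); noncompartmental analysis.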

[10] = Volume of distribution at steady state in C57Bl6 mouse at 3 mg/kg, iv administered as single dose measured up to 24 hrs ESI-LC/MS-MS analysis; format: ADME, organism-based; details: in vivo, read-out: Vdss
How it was run: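 Single dose of 3 mg/kg i.v. in water/Glycoferol/Cremophor solution to female C57Bl6 mice (n=24) or male Wistar rats (n=3). In rats, rifampicin 40 mg/kg p.o. was given 2 h before dosing where indicated. Plasma sampled at 0.083–24 h. ESI-LC/MS-MS after acetonitrile precipitation. Non-compartmental analysis.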

Mus musculus [11] = assay: Suppression of blood glucose concentration in GLP-1R (-/-) C57Bl/6J mouse model at 30 mg/kg, po dosed 1 hrs before test and treated with 60 mg/kg, po OATP/MRP2 inhibitor rifampicin 2.5 hrs prior to oral glucose-tolerance test; format: functional, organism-based; how it was run: as §1
[12] = Clearance in Wistar rat at 3 mg/kg, iv administered as single dose treated 2 hrs after dosing with 40 mg/kg, po OATP/MRP2 inhibitor rifampicin and measured up to 24 hrs ESI-LC/MS-MS analysis; format: ADME, organism-based; details: in vivo; how it was run: as §3

CC(C)(C)OC(=O)n1c2c(c3ccccc31)C[C@H]1C(=O)N3C[C@@H](CC(=O)O)C[C@H]3[C@@H]2N1C(=O)CC1CCC(F)(F)CC1
Activity (Mus musculus [1]): inactive
Cmax [2]: 106 ng/mL
Activity (Mus musculus [3]): inactive
metabolized at 20 min [4]: 20%
CL [5]: 118 mL/min/kg
Papp [6]: 32 ×10⁻⁷ cm/s
uptake ratio at 0.25 h, 1 µM (OATP1B3): 6 to 22
bioavailability [7]: 7.2%
Cmax [8]: 227 ng/mL
bioavailability [9]: 100%
Vd [10]: 0.934 L/kg
Activity (Mus musculus [11]): inactive
clearance [12]: 19.2 mL/min/kg
